Screens as filed in PubChem.
CHO parental Ca – counter-screen for OX1R antagonists: effect in parental CHO cells; parental CHO-K1, ATP-induced calcium, Fluo-8 fluorescence; inhibition, % at 5.6 µM; actives 0.63% (n = 330,000); AID 463079;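 active = inhibition above that plate's mean sample inhibition plus 3 SD, cut at about 26% in these data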;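 note: 0% = ATP-challenged DMSO wells and 100% = DMSO wells without ATP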
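Material – parental CHO cells · Reagent – ATP stimulus · Compound – single nominal dose of 5.6 µM per compound · Detection – Fluo-8 fluorescence · Read-out basis – percent inhibition of calcium signal · Controls – ATP-challenged DMSO wells low, unchallenged DMSO wells high · Repeats – no replicates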
OX1R antag-1 – OX1R (human) antagonism; actives 1.8% (n = 330,000); O43613; inhibition, % at 6.6 µM; OX1R-expressing cells, FRET antagonist read-out; in the data active = inhibition mostly above about 38%, no sharp cut-off; inactive = mostly below about 40%;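 note: 0% = agonist challenge alone and 100% = reference antagonist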
Target sequence (O43613 whole entry, looked up): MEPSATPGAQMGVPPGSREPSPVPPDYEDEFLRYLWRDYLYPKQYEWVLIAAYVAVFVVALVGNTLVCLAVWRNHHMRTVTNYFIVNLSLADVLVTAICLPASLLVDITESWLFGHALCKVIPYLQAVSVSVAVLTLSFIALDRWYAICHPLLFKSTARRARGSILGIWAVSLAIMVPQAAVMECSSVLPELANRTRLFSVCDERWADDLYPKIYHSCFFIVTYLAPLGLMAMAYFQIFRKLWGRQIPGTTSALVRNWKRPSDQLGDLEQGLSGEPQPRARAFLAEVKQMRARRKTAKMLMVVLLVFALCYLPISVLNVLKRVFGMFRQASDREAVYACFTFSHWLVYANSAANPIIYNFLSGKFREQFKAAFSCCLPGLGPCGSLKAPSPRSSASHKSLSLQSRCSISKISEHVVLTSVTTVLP
TAAR1 antagonist – human TAAR1 antagonism; AID 624466; inhibition, % at 3 µM; Q96RJ0; CHO RD-HGA16 TAAR1, Fluo-8 calcium fluorescence, antagonist; actives 1.5% (n = 360,000);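 active = inhibition above a per-plate cutoff, the mean inhibition of test compounds on that plate plus 3 SD, cut at about 49% in these data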;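 note: 0% = DMSO plus EC80 beta-PEA response and 100% = DMSO alone without agonist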
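System: CHO RD-HGA16 cells bearing hTAAR1. Reagent: EC80 β-phenethylamine stimulus. Schedule: seeding 17-24 h prior, 75-min 37 °C, 30-min RT dye loading. Signal: Fluo-8 intracellular calcium dye fluorescence, real-time kinetic reads. Read-out: % inhibition from peak post-agonist over basal fluorescence ratio. Benchmarks: vehicle wells and EC80 agonist wells. Replicates: n of 1.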
GPR7 antag – blocks human GPR7 receptor signaling; P48145; GPR7-expressing cells, fluorescence antagonist assay; inhibition, % at 4.4 µM; actives 1.1% (n = 290,000); in the data active = inhibition above about 16%, passing the limit was not always enough;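 note: cells stimulated with the agonist NPW; 0% = agonist with vehicle and 100% = vehicle without agonist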
OX1R antag-2 – human HCRTR1 antagonism; CHO/OX1R cells, Fluo-8 calcium fluorescence, orexin A; inhibition, % at 5 µM; actives 0.43% (n = 330,000);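 active = inhibition above its plate's threshold, mean inhibition of all tested compounds on the plate plus 3 SD, cut at about 37% in these data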;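 note: 0% = orexin A challenge wells and 100% = SB-334867-A antagonist wells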
TAAR1 ag – human TAAR1 agonism; activation, % at 3 µM; actives 0.99% (n = 360,000); Q96RJ0; CHO RD-HGA16 TAAR1, Fluo-8 calcium fluorescence; vehicle wells 0%, saturating PEA agonist 100%;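 active = activation above the mean activation of all test compounds in the run plus 3 SD, cut at about 38% in these data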
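Assay system: CHO-derived RD-HGA16 cells with stable Gα16 and human TAAR1; timing: 17-24 h seeding, 75 min 37 °C dye, 30 min RT; read-out: % activation from peak over basal fluorescence ratio, DMSO-to-PEA scaled; measured by: kinetic Fluo-8 calcium fluorescence; benchmarks: low control DMSO, high control PEA (EC100); doses: 3 µM single concentration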
* = called active by the depositor; . = no result given. The list is not random: actives were taken first. Their share in the collection is about 4.6%.

SMILES	CHO parental Ca	OX1R antag-1	TAAR1 antagonist	GPR7 antag	OX1R antag-2	TAAR1 ag
COc1cc(Nc2ccccc2Cl)c([N+](=O)[O-])nc1[N+](=O)[O-]	-16.0	41.2*	-23.4	-13.1	-8.3	-1.5
CCCCNc1c(-c2cccc(-c3ccc(OC)cc3)c2)nc2cc(C)ccn12	65.3*	28.7	54.9*	.	39.3	7.8
C=CCn1c(C)cc(C(=O)CSc2nc3ccccc3[nH]2)c1C	20.5	42.1*	59.8*	-6.9	46.4*	16.6
COc1ccc(F)cc1-c1cc(NC=O)c2ncc(-c3cc(OC)c(OC)c(OC)c3)n2c1	.	.	76.8*	.	.	48.4*
O=C(CNc1cccc(S(=O)(=O)N2CCCCCC2)c1)Nc1cccc([N+](=O)[O-])c1	-0.6	6.8	56.0*	.	31.6	8.5
O=C(CCS(=O)(=O)c1ccc(Cl)cc1)NCCc1c[nH]c2ccccc12	-9.3	20.2	14.3	-3.7	-20.4	3.1
COC(=O)c1ccccc1COc1cccn2c(N(C)CC3CC3)c(C)nc12	.	.	-16.5	.	.	2.5
O=C(CN1C(=O)CSc2ccc(S(=O)(=O)N3CCOCC3)cc21)NCc1ccc(Cl)cc1	-3.5	48.3*	-3.3	-12.2	3.4	-0.2
O=C(Oc1ccc2c(c1)OCO2)c1ccc(Br)c(S(=O)(=O)N2CCOCC2)c1	-16.2	6.7	50.5*	-6.1	-2.0	21.3
CCc1cccc(C)c1NC(=O)C1CCN(C(=O)c2ccc([N+](=O)[O-])cc2)CC1	-6.0	35.8	-12.2	-2.5	-14.9	3.4
COc1nc(N)nc2c1ncn2C1OC(CO)CC1O (centres undefined)	.	.	-7.2	.	.	2.3
CN1C[C@H]2CON(C)[C@H]2C[C@H]1c1cccc(N2CCOCC2)c1	.	.	-14.9	.	.	1.7
COc1ccc(CNC(=O)C(C)N2C(=O)NC(c3ccccc3)(c3ccccc3)C2=O)cc1 (centres undefined)	-32.9	35.3*	-0.6	.	16.3	19.0
Cc1nc2c(-c3ccc(F)cc3)cnn2c2c1CCC2	-13.4	54.5*	-35.4	-13.2	0.6	-0.9
COc1ccc(OC)c(COC(=O)c2cccc(S(=O)(=O)N3CCCCC3)c2)c1	-19.7	6.9	-8.6	.	-7.7	4.8
O=C(Nc1cccc(-c2cn3ccccc3n2)c1)c1cccs1	-4.1	71.0*	-2.8	5.2	1.9	1.8
Cc1nc2ccccc2c(C)c1CC(=O)OC(C)C(=O)NC1(C#N)CCCCC1 (centres undefined)	-22.4	12.6	-20.9	.	-37.3	-0.1
Cc1cc(C)c(NC(=O)CSc2nnc(-c3ccco3)n2N)c(C)c1	-3.1	14.1	-9.5	-5.4	-25.4	9.1
CCCOc1ccccc1C1CC(=O)NC2=C1C(=O)CCC2 (centres undefined)	-6.7	26.0	6.0	3.4	-24.9	11.1
O=C(NCCN1CCc2ccccc2C1)C1CCN(S(=O)(=O)N2CCCCC2)CC1	-10.2	9.9	6.3	20.1*	-17.6	6.5
Cn1cccc1/C=N/n1c(-c2ccc(C(C)(C)C)cc2)n[nH]c1=S	2.3	7.3	52.4*	-22.8	-8.3	25.8
O=C(NCCN1CCc2ccccc2C1)C1CCN(S(=O)(=O)N2CCC3(CC2)OCCO3)CC1	-11.4	31.2	-9.0	-7.6	-15.1	15.7
Nc1nonc1-n1nnc(C(=O)N/N=C/c2cccc(Cl)c2)c1-c1ccc2c(c1)OCO2	6.8	22.2	28.6	-1.0	9.7	14.6
C=C(CN(C)C)C(=O)c1ccc(OC2OC(COC(C)=O)C(OC(C)=O)C(OC(C)=O)C2OC(C)=O)cc1 (centres undefined)	.	.	60.1*	.	.	13.4
COc1ccc(-c2ccc(C(=O)Nc3ccc(NC(C)=O)cc3)c3occc23)c(C)c1	.	.	50.9*	.	.	14.3
SMILES	CHO parental Ca	OX1R antag-1	TAAR1 antagonist	GPR7 antag	OX1R antag-2	TAAR1 ag
O=C(CSc1nnnn1-c1ccccc1)N1CCc2ccccc2C1	-21.1	18.8	12.7	-8.2	-9.9	3.4
N#CCc1nc2ccc(S(=O)(=O)N3CCOCC3)cc2s1	34.7*	6.2	-0.7	4.7	40.9*	6.2
CN1CCN(c2ccc([N+](=O)[O-])cc2S(=O)(=O)N2CCOCC2)CC1	1.0	94.4*	6.3	3.2	-12.6	9.2
CC(CCCC(C)(C)O)NC(=O)c1cc(COc2ccc3ncccc3c2)on1 (centres undefined)	24.5*	14.1	17.3	-15.8	-11.5	9.0
CC(C)OCC(O)CN1CCC(Cc2ccccc2)CC1 (centres undefined)	-2.5	9.0	-14.4	-4.0	-4.0	2.3
Cn1c(O)c(N=NC(=O)CNC(=O)c2cccnc2)c2ccccc21	-7.2	42.6*	-10.7	-2.4	-10.7	0.2
COc1cccc(CN2CCNC(=O)C2CC(=O)N2CCCCO2)c1OC (centres undefined)	0.9	20.2	12.1	-7.8	-2.1	3.0
CC1=CCC(C(=O)O)C(C(=O)NC2CCCCC2)C1 (centres undefined)	8.3	16.2	1.0	-13.7	-13.3	-1.1
CNC(=O)NC(=O)COC(=O)c1ccccc1OCc1ccccc1	16.1	21.1	-3.9	-8.9	-13.1	1.1
Cc1ccc(NC(=O)NC(=O)CN2CCCC2c2ccc3c(c2)OCCO3)cc1C (centres undefined)	-26.5	24.4	-13.2	.	-12.5	1.0
Cc1cc(/C=C(/C#N)c2nc3ccccc3[nH]2)c(C)n1-c1cc(C(=O)O)cc(C(=O)O)c1	.	.	-1.8	-2.0	.	0.9
CCCCCN(C(=O)CCC(=O)OC(C)C(=O)Nc1cccc(C#N)c1)c1c(N)n(CCCC)c(=O)[nH]c1=O (centres undefined)	-15.3	2.8	-6.6	.	-9.3	1.1
CCCCn1c(-c2sccc2C)n[nH]c1=S	-12.6	14.7	4.8	-14.0	-16.3	6.6
Cc1ccc(CNc2nc(C)nc3sc4c(c23)CCC4)cc1	2.4	17.0	16.8	20.0	-11.3	-2.2
COc1ccc(NC(=O)c2cc(-c3cc(F)ccc3OCC3CCCO3)n[nH]2)c(C)c1 (centres undefined)	.	.	18.4	.	.	-0.5
Fc1ccc(-n2nnc(-c3cccnc3)n2)cc1	-17.9	27.8	-3.8	-9.3	-11.9	0.7
CC[N+]1=C(C)C(C)(C)c2cc(C)ccc21	63.9*	43.3	16.8	0.8	70.0*	2.1
O=C(NCc1cccc(Cl)c1)c1cc(COc2ccc3ncccc3c2)on1	67.1*	53.2	21.6	12.4	41.7*	19.0
CCOC(=O)C1CCCN(C(=O)CCc2nnc(-c3ccc(C(C)=O)s3)o2)C1 (centres undefined)	-10.8	42.2*	5.0	-2.9	-13.9	25.9
COC(=O)C1=C(C)N(Cc2cccc(C(F)(F)F)c2)C(=NCc2ccc(C(F)(F)F)cc2)NC1c1ccc(F)cc1 (centres undefined)	.	.	34.5	.	.	26.9
